From ChEMBL document CHEMBL3392957, “The discovery of 1,2,3,9b-tetrahydro-5H-imidazo[2,1-a]isoindol-5-ones as a new class of respiratory syncytial virus (RSV) fusion inhibitors. Part 1” (Bioorg Med Chem Lett, 2015)
Converted amounts (≈) assume the structure as drawn.

What was measured:
[1] = system: Respiratory syncytial virus; assay: Antiviral activity against Respiratory syncytial virus B1 infected in human Hep2 cells assessed as inhibition of virus-induced cytopathicity after 5 days by MTT assay; type: functional, organism-based; conditions: B1, HEp-2, 120 h
Outline: (§1)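 HEp2 cells (1.0 × 10⁴/well) infected at low moi (e.g. RSV A2 at moi 0.01) and added to serially diluted compound; 5 days at 37 °C, 5% CO₂. CPE read by MTT (1 mg/ml, 2 h, 37 °C), isopropanol, absorbance 540 nm; EC₅₀ by non-linear regression. SD given where n > 2.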

[2] = system: Respiratory syncytial virus; assay: Antiviral activity against wild-type Respiratory syncytial virus A Long infected in human Hep2 cells assessed as inhibition of virus-induced cytopathicity after 5 days by MTT assay; type: functional, organism-based; conditions: HEp-2, 120 h; outline: as §1
[3] = system: Respiratory syncytial virus; assay: Antiviral activity against Respiratory syncytial virus A2 infected in human Hep2 cells assessed as inhibition of virus-induced cytopathicity after 5 days by MTT assay; type: functional, organism-based; conditions: A2, HEp-2, 120 h; outline: as §1
[4] = Cytotoxicity against human Hep2 cells after 5 days by MTT assay; type: cell-based, HEp-2
Outline: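 Uninfected HEp2 cells (1.0 × 10⁴/well) with serially diluted compound, 5 days at 37 °C in 5% CO₂; viability by MTT (1 mg/ml, 2 h), isopropanol, absorbance 540 nm; CC₅₀ by non-linear regression.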

[5] = system: Respiratory syncytial virus; assay: Antiviral activity against Respiratory syncytial virus A2 infected in human Hep2 cells assessed as inhibition of virus-induced cytopathicity after 5 days by MTT assay relative to alpha-1-acid glycoprotein; type: functional, HEp-2
Outline: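 RSV A2 CPE assay in HEp2 cells (moi 0.01, 5 days, 37 °C, MTT read-out at 540 nm) run with alpha-1-acid glycoprotein at 1.5 mg/mL; result expressed as fold shift in EC₅₀ versus the assay without AAG.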

[6] = Kinetic solubility of the compound at pH 2 by nephelometry; type: physicochemical; conditions: buffer, read-out: Kinetic_solubility
Outline: (§2)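 Kinetic solubility by nephelometry, at pH 2 and pH 6.5; reported as a range in μg/mL.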

[7] = Kinetic solubility of the compound at pH 6.5 by nephelometry; type: physicochemical; conditions: buffer, read-out: Kinetic_solubility; outline: as §2
[8] = Lipophilicity, log D of the compound in octanol saturated mobile phase at pH 7.4 by chromatographic method; type: physicochemical
Outline: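 Effective logD determined chromatographically on a SUPELCOSIL LC-ABZ column with octanol-saturated mobile phase, pH 7.4.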

[9] = system: Respiratory syncytial virus; assay: Selectivity ratio of EC50 for Respiratory syncytial virus A Long harboring F protein D489 mutant infected in human Hep2 cells to EC50 for wild-type Respiratory syncytial virus A Long infected in human Hep2 cells; type: functional, HEp-2
Outline: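 CPE assay: HEp2 cells (1.0 × 10⁴/well) infected at low moi with RSV A Long, either F-protein D489Y mutant or wild type, and added to serially diluted compound. Incubated 5 days at 37 °C, 5% CO₂. MTT (1 mg/ml) added for 2 h, then isopropanol, and absorbance read at 540 nm. EC50 by non-linear regression. Ratio is mutant EC50 over wild-type EC50.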

[10] = Plasma protein binding in rat; type: ADME, cell-free; conditions: read-out: PPB (converted)
[11] = Elimination half life in Sprague-Dawley rat at 1.4 mg/kg, iv; type: ADME, organism-based; set-up: dose 1.4 mg/kg, route intravenous; conditions: in vivo, read-out: beta t1/2 (converted)
[12] = Total clearance in Sprague-Dawley rat at 1.4 mg/kg, iv; type: ADME, organism-based; set-up: dose 1.4 mg/kg, route intravenous; conditions: in vivo
[13] = Apparent volume of distribution in Sprague-Dawley rat at 1.4 mg/kg, iv; type: ADME, organism-based; set-up: dose 1.4 mg/kg, route intravenous; conditions: in vivo, read-out: Vz
[14] = Cmax in Sprague-Dawley rat at 22 mg/kg, po as suspension with hydroxypropylmethylcellulose; type: ADME, organism-based; set-up: dose 22 mg/kg, route oral; conditions: in vivo
[15] = Elimination half life in Sprague-Dawley rat at 22 mg/kg, po as suspension with hydroxypropylmethylcellulose; type: ADME, organism-based; set-up: dose 22 mg/kg, route oral; conditions: in vivo, read-out: beta t1/2 (converted)
[16] = Oral bioavailability in Sprague-Dawley rat at 22 mg/kg as suspension with hydroxypropylmethylcellulose; type: ADME, organism-based; conditions: in vivo
[17] = system: Respiratory syncytial virus; assay: Selectivity ratio of EC50 for Respiratory syncytial virus A Long harboring F protein D489Y mutant infected in human Hep2 cells to EC50 for wild-type Respiratory syncytial virus A Long infected in human Hep2 cells
[18] = Oral bioavailability in Sprague-Dawley rat at 19 mg/kg as suspension with carboxymethylcellulose; type: ADME, organism-based; conditions: in vivo, 20 mg/kg, in the assay text read “20 mg/kg” for “19 mg/kg”
Outline: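 Male Sprague-Dawley rats, n = 2, given a single oral dose. Plasma pharmacokinetics were analysed for Cmax (µM), terminal half-life (hr) and oral bioavailability F (%). The oral bioavailability estimate draws on a separate intravenous arm, also with n = 2 rats.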

[19] = Cmax in Sprague-Dawley rat at 20 mg/kg, po as suspension with carboxymethylcellulose; conditions: in vivo
[20] = Total clearance in Sprague-Dawley rat at 2.0 mg/kg, iv as solution in 5% glucose and 10% DMSO; conditions: in vivo
[21] = Elimination half life in Sprague-Dawley rat at 2.0 mg/kg, iv as solution in 5% glucose and 10% DMSO; conditions: in vivo, read-out: beta t1/2 (converted)
[22] = Elimination half life in Sprague-Dawley rat at 20 mg/kg, po as suspension with carboxymethylcellulose; conditions: in vivo, read-out: beta t1/2 (converted)
[23] = Apparent volume of distribution in Sprague-Dawley rat at 2.0 mg/kg, iv as solution in 5% glucose and 10% DMSO; conditions: in vivo, read-out: Vz

| Structure (SMILES) | EC50 [1] | EC50 [2] | EC50 [3] | CC50 at 120 h [4] | fold change (FC) [5] | solubility kinetic [6] | solubility kinetic [7] | chromatographic logD [8] | also measured |
| --- | --- | --- | --- | --- | --- | --- | --- | --- | --- |
| O=C(c1ccc(F)cc1)N1CCN2C(=O)c3ccccc3C12c1ccc(Cl)cc1 (racemic) | 750 nM | 260 nM | 280 nM | > 20000 nM | 39 | 6.3 µg/mL (≈ 15.5 µM) | 6.3 µg/mL (≈ 15.5 µM) | 4 | Ratio EC50 [9]: >76; fraction unbound [10]: 0.02; half-life [11]: 16 h; clearance [12]: 2.1 mL/min/kg; Vd [13]: 2.7 L/kg; Cmax [14]: 2 µM; half-life [15]: 17 h; bioavailability [16]: 15%; Ratio EC50 [17]: >76 |
| O=C(c1ccc(F)cc1)N1CCN2C(=O)c3cc[n+]([O-])cc3C12c1ccc(Cl)cc1 (racemic) | 910 nM | 120 nM | 250 nM | > 47000 nM | <10 | 50 µg/mL (≈ 118 µM) | 25 µg/mL (≈ 59 µM) | 2.3 | bioavailability [18]: 89%; Cmax [19]: 23 µM; clearance [20]: 2.4 mL/min/kg; half-life [21]: 6.5 h; half-life [22]: 5.6 h; Vd [23]: 1.3 L/kg |
